Measured values from ChEMBL document CHEMBL4402565, “α-Ketoamides as Broad-Spectrum Inhibitors of Coronavirus and Enterovirus Replication: Structure-Based Design, Synthesis, and Activity Assessment” (J Med Chem, 2020).
pEC50, pIC50: −log10 of the molar value.

Tests used:
[1] = Inhibition of Enterovirus A71 protease 3C using DabcylKEALFQ-GPPQF-E(Edans)-NH2 as substrate incubated for 10 mins by fluorospectrometry
How it was run: (§1)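 FRET cleavage assay in 20 mM Tris-HCl, 100 mM NaCl, 1 mM EDTA, 1 mM DTT, pH 7.3. Final enzyme 2 μM for CVB3 3Cpro or 3 μM for EV-A71 3Cpro, preincubated with inhibitor (0–100 μM) for 10 min at 37 °C. Reaction started with 20 μM final Dabcyl-KEALFQ↓GPPQF-E(Edans)-NH₂. Edans dequenching read at ex 360/em 460 nm. Triplicate, mean ± SD.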

[2] = Inhibition of […] protease 3C using DabcylKEALFQ-GPPQF-E(Edans)-NH2 as substrate incubated for 10 mins by fluorospectrometry; parameters: species or system Coxsackievirus; how it was run: as §1
[3] = Inhibition of SARS coronavirus M protease using Dabcyl-KTSAVLQ-SGFRKM-E(Edans)-NH2 as substrate incubated for 10 mins by fluorospectrometry; parameters: species or system Severe acute respiratory syndrome-related coronavirus
How it was run: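 FRET cleavage assay with 0.5 µM recombinant SARS-CoV Mpro (authentic termini) in 20 mM Tris-HCl, 100 mM NaCl, 1 mM EDTA, 1 mM DTT, pH 7.3. Enzyme was preincubated with inhibitor (0–100 µM) for 10 min at 37 °C, then 20 µM final substrate was added. Fluorescence was read at ex 360/em 460 nm. Triplicate, mean ± SD; IC50 from curve fitting.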

[4] = Inhibition of human coronavirus NL63 M protease using Dabcyl-KTSAVLQ-SGFRKM-E(Edans)-NH2 as substrate incubated for 10 mins by fluorospectrometry
How it was run: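 0.5 μM final HCoV-NL63 Mpro preincubated 10 min at 37 °C with inhibitor (0–100 μM) in pH 7.3 Tris buffer (100 mM NaCl, 1 mM EDTA, 1 mM DTT). Cleavage of 20 μM Dabcyl-KTSAVLQ↓SGFRKM-E(Edans)-NH₂ followed by fluorescence at 460 nm with 360 nm excitation. IC50 from triplicate measurements, mean ± SD.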

Enterovirus A71 [5] = experiment: Antiviral activity against Enterovirus A71 infected in HuH7 cells expressing T7 RNA polymerase assessed as reduction in viral RNA replication incubated for 24 hrs by luciferase reporter gene assay; type: functional, organism-based; details: Enterovirus A, Huh-7, 24 h
How it was run: (§2)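 Huh-T7 cells (DMEM, 2 mM glutamine, penicillin/streptomycin, 10% FCS growth or 2% maintenance, G-418 400 μg·mL⁻¹) transfected with enteroviral replicon. Compound added in growth medium at 40 μM for screening or 0, 1.25, 2.5, 5, 10, 20, 40 μM for EC50. After 24 h, cells lysed and luciferase activity read. Triplicate or quadruplicate, mean ± SD.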

[6] = Antiviral activity against […] infected in HuH7 cells expressing T7 RNA polymerase assessed as reduction in viral RNA replication incubated for 24 hrs by luciferase reporter gene assay; type: functional, organism-based; details: B3, Huh-7, 24 h; how it was run: as §2
SARS-CoV [7] = experiment: Antiviral activity against SARS coronavirus infected in HuH7 cells expressing T7 RNA polymerase assessed as reduction in viral RNA replication incubated for 24 hrs by luciferase reporter gene assay; type: functional, organism-based; details: Severe acute respiratory syndrome-related coronavirus, Huh-7, 24 h
How it was run: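 SARS-CoV replicon (DNA-launched, Renilla luciferase reporter) was transfected into Huh-T7 cells at 80–90% confluency. Compound at 0, 1.25, 2.5, 5, 10, 20 or 40 µM in growth medium was added after transfection. At 24 h, cells were lysed and luciferase activity measured. Runs were in triplicate or quadruplicate, reported as mean ± SD.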

[8] = Antiviral activity against […] infected in HuH7 cells expressing T7 RNA polymerase assessed as reduction in virus-induced cytopathic effect incubated for 2 days by non-radioactive cell proliferation assay; type: functional, organism-based; details: B3, Huh-7, 48 h
Human coronavirus 229E = experiment: Antiviral activity against Human coronavirus 229E infected in HuH7 cells expressing T7 RNA polymerase assessed as reduction in virus-induced cytopathic effect incubated for 48 hrs by Alamar blue based assay; type: functional, organism-based; details: Huh-7, 48 h
[9] = test system: Middle East respiratory syndrome-related coronavirus; experiment: Antiviral activity against Middle East respiratory syndrome coronavirus infected in HuH7 cells expressing T7 RNA polymerase assessed as reduction in virus-induced cytopathic effect incubated for 2 days by non-radioactive cell proliferation assay; type: functional, organism-based; details: Huh-7, 48 h
[10] = test system: Middle East respiratory syndrome-related coronavirus; experiment: Antiviral activity against Middle East respiratory syndrome coronavirus infected in Vero cells assessed as reduction in virus-induced cytopathic effect incubated for 3 days by non-radioactive cell proliferation assay; type: functional, organism-based; details: 72 h
SARS-CoV [11] = experiment: Antiviral activity against SARS coronavirus infected in Vero E6 cells assessed as reduction in virus-induced cytopathic effect incubated for 2 days by non-radioactive cell proliferation assay; type: functional, organism-based; details: Severe acute respiratory syndrome-related coronavirus, Vero C1008, 48 h
Enterovirus A71 [12] = experiment: Antiviral activity against Enterovirus A71 infected in RD cells assessed as reduction in virus-induced cytopathic effect incubated for 3 days by MTS assay; type: functional, organism-based; details: Enterovirus A, 72 h
How it was run: (§3)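 CPE reduction assay. RD (EV-A71) or HeLa Rh (EV-D68, HRV) cells seeded 24 h earlier in medium with 2% FCS; HRV2/HRV14 medium contained 30 mM MgCl₂. Serial compound dilutions added with virus. At 3 days post infection, 5% MTS added for 1 h at 37 °C and OD498 read. EC50 taken as 50% protection versus controls by logarithmic interpolation; morphology also checked microscopically.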

enterovirus D68 = experiment: Antiviral activity against Enterovirus D68 infected in HeLa Rh cells assessed as reduction in virus-induced cytopathic effect incubated for 3 days by MTS assay; type: functional, organism-based; details: Enterovirus D, 72 h; how it was run: as §3
rhinovirus A2 = experiment: Antiviral activity against Human rhinovirus 2 infected in HeLa Rh cells assessed as reduction in virus-induced cytopathic effect incubated for 3 days by MTS assay; type: functional, organism-based; details: Rhinovirus A, 72 h; how it was run: as §3
rhinovirus B14 = experiment: Antiviral activity against Human rhinovirus 14 infected in HeLa Rh cells assessed as reduction in virus-induced cytopathic effect incubated for 3 days by MTS assay; type: functional, organism-based; details: Rhinovirus B, 72 h; how it was run: as §3
[13] = Cytotoxicity against human HuH7 cells expressing T7 RNA polymerase assessed as reduction in cell viability incubated for 2 days by non-radioactive cell proliferation assay; type: cell-based, Huh-7
[14] = Cytotoxicity against human RD cells assessed as reduction in cell viability incubated for 3 days by MTS assay; type: cell-based
[15] = Cytotoxicity against human HeLa Rh cells assessed as reduction in cell viability incubated for 3 days by MTS assay; type: cell-based
[16] = Therapeutic index, ratio of CC50 for human HuH7 cells expressing T7 RNA polymerase to EC50 for […] infected in human HuH7 cells expressing T7 RNA polymerase; type: toxicity, cell-based; details: read-out: Ratio CC50/EC50
[17] = Therapeutic index, ratio of CC50 for human HuH7 cells expressing T7 RNA polymerase to EC50 for Human coronavirus 229E infected in human HuH7 cells expressing T7 RNA polymerase; type: toxicity, cell-based; details: read-out: Ratio CC50/EC50
How it was run: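 Huh7 cells were infected with HCoV-229E at […] for 1.5 h at 37 °C and washed. Complete DMEM containing inhibitor (0–40 µM) was added. […] CC50 came from a parallel AlamarBlue viability assay normalised to no-inhibitor and 1% Triton X-100 controls. Therapeutic index = CC50/EC50.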

[18] = Therapeutic index, ratio of CC50 for human HuH7 cells expressing T7 RNA polymerase to EC50 for Middle East respiratory syndrome coronavirus infected in human HuH7 cells expressing T7 RNA polymerase; type: toxicity, cell-based; details: read-out: Ratio CC50/EC50
[19] = Therapeutic index, ratio of CC50 for monkey Vero cells to EC50 for Middle East respiratory syndrome coronavirus infected in monkey Vero cells; type: toxicity, cell-based; details: read-out: Ratio CC50/EC50
[20] = Therapeutic index, ratio of CC50 for monkey Vero E6 cells to EC50 for SARS coronavirus infected in monkey Vero E6 cells; type: toxicity, cell-based, Vero C1008; details: read-out: Ratio CC50/EC50
[21] = Therapeutic index, ratio of CC50 for human RD cells to EC50 for Enterovirus A71 infected in human RD cells; type: toxicity, cell-based; details: read-out: Ratio CC50/EC50
How it was run: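 RD cells were seeded 24 h ahead in 2% FCS medium, then given compound serial dilutions plus EV-A71 (BRCR) inoculum. After 3 days, MTS was added for 1 h at 37 °C and OD498 read. EC50 was interpolated as the concentration giving 50% protection from CPE. CC50 was measured on uninfected host cells by viability or cytotoxicity kits. Index = CC50/EC50.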

[22] = Therapeutic index, ratio of CC50 for human HeLa Rh cells to EC50 for Enterovirus D68 infected in human HeLa Rh cells; type: toxicity, cell-based; details: read-out: Ratio CC50/EC50
[23] = Therapeutic index, ratio of CC50 for human HeLa Rh cells to EC50 for Human rhinovirus 2 infected in human HeLa Rh cells; type: toxicity, cell-based; details: read-out: Ratio CC50/EC50
[24] = Therapeutic index, ratio of CC50 for human HeLa Rh cells to EC50 for Human rhinovirus 14 infected in human HeLa Rh cells; type: toxicity, cell-based; details: read-out: Ratio CC50/EC50

## O=C(/C=C/c1ccccc1)N[C@@H](Cc1ccccc1)C(=O)N[C@@H](C[C@@H]1CCNC1=O)C(=O)C(=O)NCc1ccccc1
[1]
  pIC50: 5.91
[2]
  pIC50: 5.18
[3]
  pIC50: 5.71
[4]
  pIC50: < 4.30
Enterovirus A71 [5]
  pEC50: 5.35
[6]
  pEC50: 5.35
SARS-CoV [7]
  pEC50: 5.70
[8]
  pEC50: 4.85
Human coronavirus 229E
  pEC50: 4.93
[9]
  pEC50: 8.32
[10]
  pEC50: 4.87
SARS-CoV [11]
  pEC50: 5.24
Enterovirus A71 [12]
  pEC50: 5.01
Enterovirus D68
  pEC50: 6.32
Rhinovirus A2
  pEC50: 5.25
Rhinovirus B14
  pEC50: 5.37
[13]
  CC50 at 48 h: > 265 µM
[14]
  CC50 at 72 h: 97 µM
[15]
  CC50 at 72 h: 35.5 µM
[16]
  selectivity ratio: > 10
[17]
  selectivity ratio: > 10
[18]
  selectivity ratio: > 10
[19]
  selectivity ratio: > 10
[20]
  selectivity ratio: > 10
[21]
  selectivity ratio: > 10
[22]
  selectivity ratio: > 10
[23]
  selectivity ratio: > 15
[24]
  selectivity ratio: > 15
